The source made the active and inactive calls. No cut-off for these calls is given here.
Assays:
Assay type in all cases: functional
SF-268 [1] = experiment: Cytotoxicity against human SF268 cells after 48 hrs by sulforhodamine B assay; settings: SF-268, 48 h, read-out: LC50 (the source's name)
Summary of the method: (§1)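 NCI 60 human tumour cell line panel run to the NCI protocol. GI50, TGI and LC50 come from log concentration vs % growth inhibition curves for each cell line. Lines insensitive at the top concentration are reported with ">".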

OVCAR-8 = experiment: Cytotoxicity against human OVCAR8 cells after 48 hrs by sulforhodamine B assay; settings: OVCAR-8, 48 h, read-out: LC50 (the source's name); summary of the method: as §1
BT-549 = experiment: Cytotoxicity against human BT549 cells after 48 hrs by sulforhodamine B assay; settings: BT-549, 48 h, read-out: LC50 (the source's name); summary of the method: as §1
786-0 [2] = experiment: Growth inhibition of human 786-0 cells after 48 hrs by sulforhodamine B assay; settings: 786-0, 48 h
Summary of the method: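 From log concentration versus % growth curves, GI50 (50% decrease in net growth), TGI (total growth inhibition) and LC50 (net 50% loss of initial cells) are derived for each line.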

MOLT-4 = experiment: Cytotoxicity against human MOLT4 cells after 48 hrs by sulforhodamine B assay; settings: MOLT-4, 48 h, read-out: LC50 (the source's name); summary of the method: as §1
NCI-H322M = experiment: Cytotoxicity against human NCI-H322M cells after 48 hrs by sulforhodamine B assay; settings: read-out: LC50 (the source's name); summary of the method: as §1
Burkholderia gladioli = experiment: Antibacterial activity against Pseudomonas antimicrobica assessed as zone of inhibition at 5 uL and 32 degC after 36 hrs by disk diffusion method
Summary of the method: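 Disc diffusion on AC agar, each strain spread evenly over the medium; test compounds given as 1% (w/v) DMSO solutions. Plates covered and incubated 36 h at 32 °C, then the diameter of the zone of inhibited growth measured in mm. Tetracycline served as antibacterial reference.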

SF-268 [3] = experiment: Growth inhibition of human SF268 cells after 48 hrs by sulforhodamine B assay; settings: SF-268, 48 h
Summary of the method: (§2)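 GI50, TGI and LC50 were derived from log concentration versus % growth inhibition curves for each cell line. GI50 is the concentration giving a 50% decrease in net cell growth. Insensitive lines are reported as greater than the highest concentration.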

U-251 [4] = experiment: Growth inhibition of human U251 cells after 48 hrs by sulforhodamine B assay; settings: U-251, 48 h
Summary of the method: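 NCI 60-cell panel five-dose assay. GI50, TGI and LC50 are derived from log concentration versus % growth inhibition curves. Cell lines insensitive at the top concentration are given a ">" prefix.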

OVCAR-4 = experiment: Growth inhibition of human OVCAR4 cells after 48 hrs by sulforhodamine B assay; settings: OVCAR-4, 48 h; summary of the method: as §2
U-251 [5] = experiment: Cytotoxicity against human U251 cells after 48 hrs by sulforhodamine B assay; settings: U-251, 48 h, read-out: LC50 (the source's name)
SK-MEL-5 = experiment: Cytotoxicity against human SK-MEL-5 cells after 48 hrs by sulforhodamine B assay; settings: SK-MEL-5, 48 h, read-out: LC50 (the source's name); summary of the method: as §1
786-0 [6] = experiment: Cytotoxicity against human 786-0 cells after 48 hrs by sulforhodamine B assay; settings: 786-0, 48 h, read-out: LC50 (the source's name); summary of the method: as §1
A498 = experiment: Cytotoxicity against human A498 cells after 48 hrs by sulforhodamine B assay; settings: A498, 48 h, read-out: LC50 (the source's name); summary of the method: as §1
ACHN = experiment: Cytotoxicity against human ACHN cells after 48 hrs by sulforhodamine B assay; settings: read-out: LC50 (the source's name); summary of the method: as §1
CAKI-1 = experiment: Cytotoxicity against human Caki1 cells after 48 hrs by sulforhodamine B assay; settings: CAKI-1, 48 h, read-out: LC50 (the source's name); summary of the method: as §1
RXF 393 = experiment: Cytotoxicity against human RXF393 cells after 48 hrs by sulforhodamine B assay; settings: RXF 393, 48 h, read-out: LC50 (the source's name); summary of the method: as §1
MCF7 = experiment: Cytotoxicity against human MCF7 cells after 48 hrs by sulforhodamine B assay; settings: MCF7, 48 h, read-out: LC50 (the source's name); summary of the method: as §1
MDA-MB-468 = experiment: Cytotoxicity against human MDA-MB-468 cells after 48 hrs by sulforhodamine B assay; settings: MDA-MB-468, 48 h, read-out: LC50 (the source's name); summary of the method: as §1
HOP-92 = experiment: Cytotoxicity against human HOP92 cells after 48 hrs by sulforhodamine B assay; settings: HOP-92, 48 h, read-out: LC50 (the source's name); summary of the method: as §1

Compound	CC50 (SF-268 [1])	CC50 (OVCAR-8)	CC50 (BT-549)	GI50 (786-0 [2])	TGI (786-0 [2])	CC50 (MOLT-4)	CC50 (NCI-H322M)	GI50 (SF-268 [3])	TGI (SF-268 [3])	GI50 (U-251 [4])	TGI (U-251 [4])	GI50 (OVCAR-4)	TGI (OVCAR-4)	also measured
CC(C)CCC[C@@H](C)[C@H]1CC[C@H]2C3=CC[C@@H]4C(=O)C=CC(=O)[C@@H]4[C@@H]3CC[C@]12C	> 100 µM	> 8.12 µM	> 100 µM	0.311 µM	1.5 µM	> 100 µM	> 100 µM	0.566 µM	> 100 µM	0.094 µM	1.23 µM	0.159 µM	0.498 µM	diameter of the inhibition zone (DIZ) (Burkholderia gladioli): inactive
CC(C)CCC[C@@H](C)[C@H]1CC[C@H]2C3=CCn4c(=O)ccc(=O)n4[C@@H]3CC[C@]12C	5.7 µM	> 100 µM	2.97 µM	0.713 µM	1.95 µM	> 100 µM	5.84 µM	1.46 µM	2.88 µM	0.438 µM	1.59 µM	0.686 µM	2.11 µM	CC50 (U-251 [5]): 4.18 µM; CC50 (SK-MEL-5): 4.52 µM; CC50 (786-0 [6]): 4.43 µM; CC50 (A498): 4.87 µM; CC50 (ACHN): 5.19 µM; CC50 (CAKI-1): 3.47 µM; CC50 (RXF 393): 5.43 µM; CC50 (MCF7): 4.26 µM; CC50 (MDA-MB-468): 9.42 µM; CC50 (HOP-92): 3.76 µM

From ChEMBL document CHEMBL1806372, “Cytotoxic ring A-modified steroid analogues derived from Grundmann's ketone” (Eur J Med Chem, 2011)
